Assay results from paper PMC2669315 (Bioorganic & medicinal chemistry, 2008).
pIC50: −log10 of the molar value.

Tests used:
[1] = test system: Hsp90 client proteins Her2, Raf-1, and Akt; experiment: Western blot analysis of Hsp90 client protein degradation in MCF-7 cells; format: cell-based, human; conditions: for pIC50: Homo sapiens, MCF7, 24 h, read-out: Hsp90 client protein degradation IC50s; for degradation of Hsp90 client proteins (Her2, Raf-1, Akt) / effect on actin (non Hsp90-dependent protein): MCF-7 cells, 24 h, western blot
Method in brief: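 MCF-7 cells were seeded at 1×10^6 per dish and left to attach overnight. Test compound was added at varying concentrations and incubated 24 h at 37 °C, 5% CO2. Cells were then harvested and client protein levels analysed by western blot using a previously reported method.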

Her2 = Her2 ELISA in SKBr3 cells; format: cell-based, human; conditions: for fold decrease in Her2 degradative activity for meta substituents: meta chloro or methoxy substituent on the benzamide
Method in brief: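 SKBr3 cells were grown as for the proliferation assay, seeded at 3000/well, attached overnight, then given test compound at varying concentrations for 24 hr. Cells were washed with ice-cold PBS/1% Tween and fixed in -20 °C methanol (10 min, 4 °C), then blocked 1 hr in 5% BSA/PBST at rt. Rabbit anti-Her2 (1:500) went on overnight at 4 °C, then HRP anti-rabbit IgG (1:1000) for 2 hr at rt. Read-out was chemiluminescence on a luminometer.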

Hsp90 [2] = format: biochemical, rabbit
MCF-7 cells = experiment: Anti-proliferation assay; format: cell-based, human
Method in brief: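 MCF-7 cells were grown in 1:1 DMEM:Ham's F-12 with non-essential amino acids, 2 mM L-glutamine, penicillin/streptomycin and 10% FBS, at 37 °C and 5% CO2. They were seeded at 2000/well and left to attach overnight. Test compound was added at varying concentrations in DMSO (1% final) for 72 hr. Viable cells were measured by MTS/PMS and normalised to 1% DMSO wells as 100% proliferation.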

Hsp90 [3] = conditions: assay validation; cited from earlier work

Question: What does the source list for `CC(=O)NC1=C(c2ccc(Cl)cc2)C(=O)c2ccccc2C1=O` [Compound 3g]?
Answer: pIC50 [1]: 4.70 to 5.00; degradation of Hsp90 client proteins (Her2, Raf-1, Akt) [1]: induced the degradation of these client proteins in a concentration-dependent manner; effect on actin (non Hsp90-dependent protein) [1]: no similar effects on actin

Question: With `COc1ccc(C2=C(NC(=O)c3ccc4ccccc4c3)C(=O)c3ccccc3C2=O)cc1` [Compound 13h] as the compound, how does the “Her2 degradative activity (in words)” value (Her2) read?
Answer: complete loss of Her2 degradative activity

Question: With `COc1ccc(C2=C(NC(=O)c3cccc(OC)c3)C(=O)c3ccccc3C2=O)cc1` [Compound 13e] as the compound, how does the “fold decrease in Her2 degradative activity for meta substituents” value (Her2) read?
Answer: 15 fold

Question: For `COc1ccc(C2=C(NC(=O)c3ccc(OC)c(-c4cccc(OC)c4)c3)C(=O)c3ccccc3C2=O)cc1` [Compound 11, 3’,6-dimethoxy-N-(3-(4-methoxyphenyl)-1,4-dioxo-1,4-dihydronaphthalen-2-yl)biphenyl-3-carboxamide], which “inhibition of luciferase refolding (in words)” value (Hsp90 [2]) is on record?
Answer: unable to inhibit luciferase refolding

Question: What does the source list for `COc1ccc(C2=C(NC(=O)c3ccccc3Cl)C(=O)c3ccccc3C2=O)cc1` [Compound 13a]?
Answer: pIC50 [1]: 5.00 to 5.30; degradation of Hsp90 client proteins (Her2, Raf-1, Akt) [1]: induced the degradation of these client proteins in a concentration-dependent manner; effect on actin (non Hsp90-dependent protein) [1]: no similar effects on actin

Question: Which “fold decrease in Her2 degradative activity for meta substituents” value (Her2) does the source give for `COc1ccc(C2=C(NC(=O)c3cccc(Cl)c3)C(=O)c3ccccc3C2=O)cc1` [Compound 13b] here?
Answer: 6 fold

Question: For `COc1ccc(C2=C(NC(=O)C3CCCCC3)C(=O)c3ccccc3C2=O)cc1` [Compound 13i], which “inhibition of luciferase refolding (in words)” value (Hsp90 [2]) is on record?
Answer: low micromolar activity

Question: Which “inhibition of luciferase refolding (in words)” value (Hsp90 [2]) does the source give for `COc1cccc(-c2cc(C(=O)NC3=C(Cl)C(=O)c4ccccc4C3=O)ccc2OC)c1` [Compound 12] here?
Answer: low micromolar activity

Question: And the pIC50 (MCF-7 cells; Homo sapiens, MCF7, read-out: anti-proliferative activity IC50)?
Answer: 5.52 to 5.77

Question: And the pIC50 [1]?
Answer: 4.70 to 5.00

Question: And the “degradation of Hsp90 client proteins (Her2, Raf-1, Akt)” value [1]?
Answer: induced the degradation of these client proteins in a concentration-dependent manner

Question: And the “effect on actin (non Hsp90-dependent protein)” value [1]?
Answer: no similar effects on actin

Question: With `CC(=O)C1=C(c2ccccc2)C(=O)c2ccccc2C1=O` [HTS1] as the compound, how does the “fold greater anti-proliferative activity against MCF-7 cells compared to SKBr3 cells” value (MCF-7 cells; MCF-7 vs SKBr3) read?
Answer: 4 fold

Question: For `CO[C@@H]1[C@@H](OC(N)=O)[C@@H](O)[C@H](Oc2ccc3c(O)c(NC(=O)c4ccc(O)c(CC=C(C)C)c4)c(=O)oc3c2C)OC1(C)C` [novobiocin], which “reduction of luciferase renaturation by known Hsp90 inhibitors” value (Hsp90 [3]) is on record?
Answer: significantly reduce the renaturation of luciferase

Question: For `COc1ccc(C2=C(NC(=O)c3cccc4ccccc34)C(=O)c3ccccc3C2=O)cc1` [Compound 13g], which “fold decrease in Her2 activity compared to the corresponding benzamide (4d)” value (Her2; vs 4d) is on record?
Answer: 3 fold
